Data: ChEMBL document CHEMBL5724801, “EUbOPEN Chemogenomics Library - Multiplex” (2024)
Several values for one entry are separate records, joined by “and”; a condition that tells them apart may be missing. Equal values may be shown once.

Tested on: U2OS
Test: Multiplex assay against U2OS
Format: toxicity, cell-based
Details: human
Outline: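 Live cells were stained at seeding with Hoechst33342, BioTracker Green Microtubule Cytoskeleton Dye, MitoTracker Red and Annexin V Alexa Fluor 680, then imaged on a CQ1 microscope at 37°C and 5% CO2 after compound addition. CellPathfinder machine-learning gating split cells into Hoechst high-intensity objects or normal cells. Normal cells were split into healthy, pyknosed or fragmented nuclei, and pyknosed cells into mitotic or apoptotic. Tubulin, mitochondrial-mass and membrane-permeability phenotypes are per cents of healthy-nucleus cells.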

[1] = 12 h, 1 µM, compound concentration 1 uM
[2] = 12 h, 10 µM, compound concentration 10 uM
[3] = 24 h, 1 µM, compound concentration 1 uM
[4] = 24 h, 10 µM, compound concentration 10 uM
[5] = 48 h, 1 µM, compound concentration 1 uM
[6] = 48 h, 10 µM, compound concentration 10 uM

CC(=O)Nc1cccc2c1c(Sc1ccc(Cl)cc1)c(C)n2CC(=O)O [AZD1981]
Population Apoptotic (%) [1]: 68% and 83% | Population Fragmented Nuclei (%) [1]: 24% and 16% | Population Healthy Nuclei (%) [1]: 68% and 76% | Population Hoechst High Intensity Objects (%) [1]: 3% and 1% | Population Membrane Permeable-Phenotype (%) [1]: 3% and 6% | Population Mitochondria Different-Phenotype (%) [1]: 0% and 1% | Population Mitotic Cells (%) [1]: 31% and 16% | Population Normal (%) [1]: 96% and 98% | Population Pyknosed Nuclei (%) [1]: 6% and 7% | Population Tubulin-Different-Phenotype (%) [1]: 2% and 3% | Population Apoptotic (%) [2]: 83% and 80% | Population Fragmented Nuclei (%) [2]: 25% and 19% | Population Healthy Nuclei (%) [2]: 66% and 76% | Population Hoechst High Intensity Objects (%) [2]: 2% and 3% | Population Membrane Permeable-Phenotype (%) [2]: 8% and 10% | Population Mitochondria Different-Phenotype (%) [2]: 0% and 3% | Population Mitotic Cells (%) [2]: 16% and 20% | Population Normal (%) [2]: 97% and 96% | Population Pyknosed Nuclei (%) [2]: 7% and 4% | Population Tubulin-Different-Phenotype (%) [2]: 1% and 5% | Total Cell Count [2]: 231 and 122 | Population Apoptotic (%) [3]: 91% and 50% | Population Fragmented Nuclei (%) [3]: 25% and 16% | Population Healthy Nuclei (%) [3]: 66% and 82% | Population Hoechst High Intensity Objects (%) [3]: 2% and 0% | Population Membrane Permeable-Phenotype (%) [3]: 5% and 4% | Population Mitochondria Different-Phenotype (%) [3]: 1% and 3% | Population Normal (%) [3]: 97% and 100% | Population Pyknosed Nuclei (%) [3]: 8% and 1% | Population Tubulin-Different-Phenotype (%) [3]: 3% and 0% | Total Cell Count [3]: 289 and 106 | Population Apoptotic (%) [4]: 88% and 100% | Population Fragmented Nuclei (%) [4]: 23% and 14% | Population Healthy Nuclei (%) [4]: 66% and 77% | Population Hoechst High Intensity Objects (%) [4]: 0% | Population Membrane Permeable-Phenotype (%) [4]: 6% and 3% | Population Mitochondria Different-Phenotype (%) [4]: 2% and 4% | Population Mitotic Cells (%) [4]: 11% and 0% | Population Normal (%) [4]: 99% | Population Pyknosed Nuclei (%) [4]: 9% and 8% | Population Tubulin-Different-Phenotype (%) [4]: 2% and 0% | Total Cell Count [4]: 266 and 125 | Population Apoptotic (%) [5]: 91% and 81% | Population Fragmented Nuclei (%) [5]: 16% and 9% | Population Healthy Nuclei (%) [5]: 74% and 82% | Population Hoechst High Intensity Objects (%) [5]: 1% and 3% | Population Membrane Permeable-Phenotype (%) [5]: 6% | Population Mitochondria Different-Phenotype (%) [5]: 2% and 0% | Population Mitotic Cells (%) [5]: 8% and 18% | Population Normal (%) [5]: 98% and 96% | Population Pyknosed Nuclei (%) [5]: 9% and 7% | Population Tubulin-Different-Phenotype (%) [5]: 4% and 1% | Total Cell Count [5]: 375 and 144 | Population Apoptotic (%) [6]: 100% and 85% | Population Fragmented Nuclei (%) [6]: 18% and 14% | Population Healthy Nuclei (%) [6]: 75% and 73% | Population Hoechst High Intensity Objects (%) [6]: 2% and 1% | Population Membrane Permeable-Phenotype (%) [6]: 7% | Population Mitochondria Different-Phenotype (%) [6]: 2% and 4% | Population Mitotic Cells (%) [6]: 0% and 15% | Population Normal (%) [6]: 97% and 98% | Population Pyknosed Nuclei (%) [6]: 5% and 11% | Population Tubulin-Different-Phenotype (%) [6]: 4% | Total Cell Count [6]: 366 and 171

Cc1cc(C)c(NC(=O)C2CC3CCC2C3)c(C)c1 (centres undefined)
Population Apoptotic (%) [1]: 35.29% | Population Fragmented Nuclei (%) [1]: 2.08% and 2.72% | Population Healthy Nuclei (%) [1]: 89.09% and 88.04% | Population Hoechst High Intensity Objects (%) [1]: 0% | Population Membrane Permeable-Phenotype (%) [1]: 1.75% and 1.23% | Population Mitochondria Different-Phenotype (%) [1]: 0.29% and 4.94% | Population Mitotic Cells (%) [1]: 64.71% | Population Normal (%) [1]: 100% | Population Pyknosed Nuclei (%) [1]: 8.83% and 9.24% | Population Tubulin-Different-Phenotype (%) [1]: 2.04% and 0% | Total Cell Count [1]: 385 and 184 | Population Apoptotic (%) [2]: 50% and 36% | Population Fragmented Nuclei (%) [2]: 2.53% and 4.4% | Population Healthy Nuclei (%) [2]: 88.71% and 79.87% | Population Hoechst High Intensity Objects (%) [2]: 0% | Population Membrane Permeable-Phenotype (%) [2]: 1.56% and 2.36% | Population Mitochondria Different-Phenotype (%) [2]: 0.26% and 8.66% | Population Mitotic Cells (%) [2]: 50% and 64% | Population Normal (%) [2]: 100% | Population Pyknosed Nuclei (%) [2]: 8.76% and 15.72% | Population Tubulin-Different-Phenotype (%) [2]: 0.52% and 1.57% | Total Cell Count [2]: 434 and 159 | Population Apoptotic (%) [3]: 42.86% and 36% | Population Fragmented Nuclei (%) [3]: 2.11% and 1.27% | Population Healthy Nuclei (%) [3]: 84.48% and 88.19% | Population Hoechst High Intensity Objects (%) [3]: 0.19% and 0% | Population Membrane Permeable-Phenotype (%) [3]: 1.36% and 1.91% | Population Mitochondria Different-Phenotype (%) [3]: 0.23% and 2.39% | Population Mitotic Cells (%) [3]: 57.14% and 64% | Population Normal (%) [3]: 99.81% and 100% | Population Pyknosed Nuclei (%) [3]: 13.41% and 10.55% | Population Tubulin-Different-Phenotype (%) [3]: 0.91% and 0% | Total Cell Count [3]: 523 and 237 | Population Apoptotic (%) [4]: 34.38% and 46.43% | Population Fragmented Nuclei (%) [4]: 2.9% and 2.49% | Population Healthy Nuclei (%) [4]: 86.2% and 83.58% | Population Hoechst High Intensity Objects (%) [4]: 0.17% and 0% | Population Membrane Permeable-Phenotype (%) [4]: 1.19% | Population Mitochondria Different-Phenotype (%) [4]: 0.4% and 3.57% | Population Mitotic Cells (%) [4]: 65.62% and 53.57% | Population Normal (%) [4]: 99.83% and 100% | Population Pyknosed Nuclei (%) [4]: 10.9% and 13.93% | Population Tubulin-Different-Phenotype (%) [4]: 0.79% and 2.38% | Total Cell Count [4]: 588 and 201 | Population Apoptotic (%) [5]: 45% and 48.57% | Population Fragmented Nuclei (%) [5]: 2.82% and 2% | Population Healthy Nuclei (%) [5]: 88.83% and 89.25% | Population Hoechst High Intensity Objects (%) [5]: 0% | Population Membrane Permeable-Phenotype (%) [5]: 2% and 1.96% | Population Mitochondria Different-Phenotype (%) [5]: 0.12% and 3.08% | Population Mitotic Cells (%) [5]: 55% and 51.43% | Population Normal (%) [5]: 100% | Population Pyknosed Nuclei (%) [5]: 8.35% and 8.75% | Population Tubulin-Different-Phenotype (%) [5]: 1.53% and 0.28% | Total Cell Count [5]: 958 and 400 | Population Apoptotic (%) [6]: 38.02% and 53.12% | Population Fragmented Nuclei (%) [6]: 3.32% and 3.75% | Population Healthy Nuclei (%) [6]: 86.1% and 87.03% | Population Hoechst High Intensity Objects (%) [6]: 0% | Population Membrane Permeable-Phenotype (%) [6]: 1.52% and 2.32% | Population Mitochondria Different-Phenotype (%) [6]: 0.1% and 3.97% | Population Mitotic Cells (%) [6]: 61.98% and 46.88% | Population Normal (%) [6]: 100% | Population Pyknosed Nuclei (%) [6]: 10.58% and 9.22% | Population Tubulin-Different-Phenotype (%) [6]: 1.22% and 1.99%
